# From ChEMBL document CHEMBL5705905, “Pharmacological targeting of kinases MST1 and MST2 augments tissue repair and regeneration” (Sci Transl Med, 2016)
# Activity calls are given as the source filed them. The rule behind the calls is not given here.
# What was measured:
# [1] = Cmax in male Sprague-Dawley rat at 10 mg/kg, po measured for 24 hrs by LC-MS/MS analysis; type: ADME, organism-based; details: in vivo
# In short: (§1)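 Sprague-Dawley rats, single intravenous or oral dose. Parameters (half-life, AUC, bioavailability) reported in a supplementary table.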
# [2] = Half life in male Sprague-Dawley rat at 5 mg/kg, iv measured for 24 hrs by LC-MS/MS analysis; type: ADME, organism-based; details: in vivo; in short: as §1
# [3] = biological target: Aurora kinase B (Homo sapiens, UniProt Q96GD4); assay: Binding affinity to AURKB (unknown origin) assessed as dissociation constant
# Sequence of Aurora kinase B (Q96GD4 whole entry): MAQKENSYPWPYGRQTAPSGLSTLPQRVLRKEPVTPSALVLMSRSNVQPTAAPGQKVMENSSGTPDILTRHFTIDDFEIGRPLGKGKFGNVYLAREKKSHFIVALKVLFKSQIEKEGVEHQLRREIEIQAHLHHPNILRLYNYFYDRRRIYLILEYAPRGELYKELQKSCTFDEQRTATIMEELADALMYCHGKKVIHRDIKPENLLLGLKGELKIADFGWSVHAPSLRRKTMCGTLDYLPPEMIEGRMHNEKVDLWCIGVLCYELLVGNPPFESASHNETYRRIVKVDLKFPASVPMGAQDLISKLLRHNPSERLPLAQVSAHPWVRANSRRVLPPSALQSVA
# [4] = biological target: Wee1-like protein kinase 2 (Homo sapiens) (UniProt P0C1S8); assay: Inhibition of WEE2 (unknown origin) assessed as remaining activity at 1 uM by Kinome scan method relative to control
# [5] = biological target: Phosphatidylinositol 4-phosphate 5-kinase type-1 gamma (Homo sapiens, UniProt O60331); assay: Inhibition of PIP5K1C (unknown origin) assessed as remaining activity at 1 uM by Kinome scan method relative to control
# [6] = biological target: Ephrin type-B receptor 6 (Homo sapiens) (UniProt O15197); assay: Inhibition of EPHB6 (unknown origin) assessed as remaining activity at 1 uM by Kinome scan method relative to control
# Sequence of Ephrin type-B receptor 6 (Homo sapiens) (O15197 whole entry): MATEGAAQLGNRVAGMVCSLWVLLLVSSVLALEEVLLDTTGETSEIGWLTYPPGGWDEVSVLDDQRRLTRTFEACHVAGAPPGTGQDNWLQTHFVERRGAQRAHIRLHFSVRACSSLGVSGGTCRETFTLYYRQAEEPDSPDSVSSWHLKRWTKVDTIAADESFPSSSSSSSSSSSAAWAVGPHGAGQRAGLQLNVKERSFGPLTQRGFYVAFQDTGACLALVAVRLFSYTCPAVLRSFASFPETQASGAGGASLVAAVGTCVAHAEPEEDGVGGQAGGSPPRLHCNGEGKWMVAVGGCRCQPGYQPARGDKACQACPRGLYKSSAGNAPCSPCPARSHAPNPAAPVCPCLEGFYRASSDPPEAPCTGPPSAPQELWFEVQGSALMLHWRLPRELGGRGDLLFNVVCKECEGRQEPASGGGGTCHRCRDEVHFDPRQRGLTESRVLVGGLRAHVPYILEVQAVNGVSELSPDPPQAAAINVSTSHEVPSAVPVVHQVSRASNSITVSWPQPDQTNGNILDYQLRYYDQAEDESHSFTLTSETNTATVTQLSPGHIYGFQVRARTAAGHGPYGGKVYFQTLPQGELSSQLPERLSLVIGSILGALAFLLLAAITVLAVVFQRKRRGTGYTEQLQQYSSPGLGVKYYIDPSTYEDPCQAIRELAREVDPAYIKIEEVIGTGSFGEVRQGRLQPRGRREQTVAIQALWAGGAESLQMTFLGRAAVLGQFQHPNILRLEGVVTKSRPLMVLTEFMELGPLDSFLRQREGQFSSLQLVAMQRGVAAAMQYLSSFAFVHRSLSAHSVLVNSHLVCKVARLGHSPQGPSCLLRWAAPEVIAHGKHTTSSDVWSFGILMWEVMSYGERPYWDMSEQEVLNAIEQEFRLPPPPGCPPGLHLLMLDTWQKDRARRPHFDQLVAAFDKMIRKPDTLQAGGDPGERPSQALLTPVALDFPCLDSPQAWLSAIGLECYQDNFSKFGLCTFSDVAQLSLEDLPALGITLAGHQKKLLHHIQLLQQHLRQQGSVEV
# [7] = system: Mus musculus; assay: In vivo inhibition of MST1/2 in wild-type Mst1fl/fl Mst2fl/fl mouse assessed as decrease in MOB1 phosphorylation level at 1 mg/kg, ip administrated daily for 7 days by immunoblot analysis; type: functional, organism-based; details: Liver, time 7.0 day
# [8] = biological target: Aurora kinase A (Homo sapiens, UniProt O14965); assay: Inhibition of AURKA (unknown origin) in presence of ATP by enzymatic assay
# [9] = Toxicity in APAP induced liver injury in mouse assessed as cancer cell growth at 1 mg/kg, ip administered for > 10 months; type: organism-based; details: in vivo, 7300 h
# [10] = system: Tyrosine-protein kinase ABL1 (Homo sapiens), P00519 [F317I]; assay: Inhibition of phosphorylated ABL1 F317I mutant (unknown origin) assessed as remaining activity at 1 uM by Kinome scan method relative to control
# [11] = biological target: NT-3 growth factor receptor (Homo sapiens) (UniProt Q16288); assay: Inhibition of TRKC (unknown origin) assessed as remaining activity at 1 uM by Kinome scan method relative to control
# [12] = system: Mus musculus; assay: Protection against APAP induced liver injury in mouse assessed as increase in survival rate at 1 mg/kg, ip administered at 2.5 hrs in the presence of NAC […]; type: functional
# In short: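 Wild-type mice given oral APAP 400 mg/kg, then i.p. vehicle, NAC 250 mg/kg, 1 mg/kg test agent, or NAC plus test agent at 1.5 or 2.5 h. Mortality was tracked with n = 10–11 per group, Mantel-Cox test. Separately, TUNEL was done on liver after 200 mg/kg APAP with treatment at 2.5 h.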
# [13] = system: Mus musculus; assay: Protection against APAP induced liver injury in mouse assessed as continual expansion of centrilobular necrotic lesions at 1 mg/kg, ip administered at 2.5 hrs by TUNEL staining; type: functional, organism-based
# [14] = biological target: Aurora kinase A (Homo sapiens) (UniProt O14965); assay: Inhibition of AURKA (unknown origin) assessed as remaining activity at 1 uM by Kinome scan method relative to control
# In short: (§2)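 Active-site-dependent competition-binding (KINOMEscan) panel of 468 kinases, test compound at 1 μM (from a 10 mM DMSO stock). Read-out is ctrl% = (test signal − positive control signal)/(negative control signal − positive control signal) × 100. DMSO is the negative control (100%) and a control compound is the positive control (0%). Lower ctrl% means tighter binding.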
# [15] = system: HepG2; assay: Induction of apoptosis in human HepG2 cells overexpressing MST2 assessed as viable cells at 3 uM by annexinV staining (Rvb =84.2 %); type: functional; details: read-out: Activity
# [16] = biological target: Tyrosine-protein kinase receptor Tie-1 (Homo sapiens) (UniProt P35590); assay: Inhibition of TIE1 (unknown origin) assessed as remaining activity at 1 uM by Kinome scan method relative to control
# [17] = system: Receptor-type tyrosine-protein kinase FLT3 (Homo sapiens), P36888 [K663Q]; assay: Inhibition of FLT3 K663Q mutant (unknown origin) assessed as remaining activity at 1 uM by Kinome scan method relative to control
# [18] = system: Mast/stem cell growth factor receptor Kit (Homo sapiens), P10721 [L576P]; assay: Inhibition of KIT L576P mutant (unknown origin) assessed as remaining activity at 1 uM by Kinome scan method relative to control
# [19] = biological target: 3-phosphoinositide-dependent protein kinase 1 (Homo sapiens) (UniProt O15530); assay: Inhibition of PDPK1 (unknown origin) assessed as remaining activity at 1 uM by Kinome scan method relative to control
# Sequence of 3-phosphoinositide-dependent protein kinase 1 (Homo sapiens) (O15530 whole entry): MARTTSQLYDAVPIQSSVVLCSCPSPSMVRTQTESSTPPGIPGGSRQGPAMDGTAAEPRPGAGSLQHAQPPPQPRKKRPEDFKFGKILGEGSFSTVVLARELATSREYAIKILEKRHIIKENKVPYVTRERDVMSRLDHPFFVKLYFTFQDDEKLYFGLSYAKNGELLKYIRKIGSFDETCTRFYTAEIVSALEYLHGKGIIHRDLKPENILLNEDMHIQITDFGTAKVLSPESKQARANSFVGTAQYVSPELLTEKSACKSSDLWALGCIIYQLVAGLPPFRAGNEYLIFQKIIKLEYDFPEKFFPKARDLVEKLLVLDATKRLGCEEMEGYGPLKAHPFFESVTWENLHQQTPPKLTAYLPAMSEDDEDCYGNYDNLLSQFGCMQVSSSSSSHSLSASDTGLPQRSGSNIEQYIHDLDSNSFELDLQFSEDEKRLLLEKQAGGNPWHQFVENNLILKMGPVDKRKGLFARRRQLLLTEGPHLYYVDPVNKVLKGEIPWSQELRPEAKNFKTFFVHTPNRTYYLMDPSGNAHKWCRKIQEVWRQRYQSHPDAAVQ
# [20] = biological target: Tyrosine-protein kinase receptor UFO (Homo sapiens) (UniProt P30530); assay: Inhibition of AXL (unknown origin) assessed as remaining activity at 1 uM by Kinome scan method relative to control; in short: as §2
# [21] = system: Receptor-type tyrosine-protein kinase FLT3 (Homo sapiens), P36888 [UNDEFINED MUTATION]; assay: Inhibition of FLT3 […]/F691L mutant (unknown origin) assessed as remaining activity at 1 uM by Kinome scan method relative to control
# [22] = biological target: Myotonin-protein kinase (Homo sapiens) (UniProt Q09013); assay: Inhibition of DMPK (unknown origin) assessed as remaining activity at 1 uM by Kinome scan method relative to control
# [23] = biological target: NUAK family SNF1-like kinase 2 (Homo sapiens) (UniProt Q9H093); assay: Inhibition of SNARK (unknown origin) assessed as remaining activity at 1 uM by Kinome scan method relative to control
# [24] = biological target: Serine/threonine-protein kinase TAO2 (Homo sapiens) (UniProt Q9UL54); assay: Inhibition of TAOK2 (unknown origin) assessed as remaining activity at 1 uM by Kinome scan method relative to control
# [25] = biological target: Citron Rho-interacting kinase (Homo sapiens) (UniProt O14578); assay: Inhibition of CIT (unknown origin) assessed as remaining activity at 1 uM by Kinome scan method relative to control
# Sequence of Citron Rho-interacting kinase (Homo sapiens) (O14578 whole entry): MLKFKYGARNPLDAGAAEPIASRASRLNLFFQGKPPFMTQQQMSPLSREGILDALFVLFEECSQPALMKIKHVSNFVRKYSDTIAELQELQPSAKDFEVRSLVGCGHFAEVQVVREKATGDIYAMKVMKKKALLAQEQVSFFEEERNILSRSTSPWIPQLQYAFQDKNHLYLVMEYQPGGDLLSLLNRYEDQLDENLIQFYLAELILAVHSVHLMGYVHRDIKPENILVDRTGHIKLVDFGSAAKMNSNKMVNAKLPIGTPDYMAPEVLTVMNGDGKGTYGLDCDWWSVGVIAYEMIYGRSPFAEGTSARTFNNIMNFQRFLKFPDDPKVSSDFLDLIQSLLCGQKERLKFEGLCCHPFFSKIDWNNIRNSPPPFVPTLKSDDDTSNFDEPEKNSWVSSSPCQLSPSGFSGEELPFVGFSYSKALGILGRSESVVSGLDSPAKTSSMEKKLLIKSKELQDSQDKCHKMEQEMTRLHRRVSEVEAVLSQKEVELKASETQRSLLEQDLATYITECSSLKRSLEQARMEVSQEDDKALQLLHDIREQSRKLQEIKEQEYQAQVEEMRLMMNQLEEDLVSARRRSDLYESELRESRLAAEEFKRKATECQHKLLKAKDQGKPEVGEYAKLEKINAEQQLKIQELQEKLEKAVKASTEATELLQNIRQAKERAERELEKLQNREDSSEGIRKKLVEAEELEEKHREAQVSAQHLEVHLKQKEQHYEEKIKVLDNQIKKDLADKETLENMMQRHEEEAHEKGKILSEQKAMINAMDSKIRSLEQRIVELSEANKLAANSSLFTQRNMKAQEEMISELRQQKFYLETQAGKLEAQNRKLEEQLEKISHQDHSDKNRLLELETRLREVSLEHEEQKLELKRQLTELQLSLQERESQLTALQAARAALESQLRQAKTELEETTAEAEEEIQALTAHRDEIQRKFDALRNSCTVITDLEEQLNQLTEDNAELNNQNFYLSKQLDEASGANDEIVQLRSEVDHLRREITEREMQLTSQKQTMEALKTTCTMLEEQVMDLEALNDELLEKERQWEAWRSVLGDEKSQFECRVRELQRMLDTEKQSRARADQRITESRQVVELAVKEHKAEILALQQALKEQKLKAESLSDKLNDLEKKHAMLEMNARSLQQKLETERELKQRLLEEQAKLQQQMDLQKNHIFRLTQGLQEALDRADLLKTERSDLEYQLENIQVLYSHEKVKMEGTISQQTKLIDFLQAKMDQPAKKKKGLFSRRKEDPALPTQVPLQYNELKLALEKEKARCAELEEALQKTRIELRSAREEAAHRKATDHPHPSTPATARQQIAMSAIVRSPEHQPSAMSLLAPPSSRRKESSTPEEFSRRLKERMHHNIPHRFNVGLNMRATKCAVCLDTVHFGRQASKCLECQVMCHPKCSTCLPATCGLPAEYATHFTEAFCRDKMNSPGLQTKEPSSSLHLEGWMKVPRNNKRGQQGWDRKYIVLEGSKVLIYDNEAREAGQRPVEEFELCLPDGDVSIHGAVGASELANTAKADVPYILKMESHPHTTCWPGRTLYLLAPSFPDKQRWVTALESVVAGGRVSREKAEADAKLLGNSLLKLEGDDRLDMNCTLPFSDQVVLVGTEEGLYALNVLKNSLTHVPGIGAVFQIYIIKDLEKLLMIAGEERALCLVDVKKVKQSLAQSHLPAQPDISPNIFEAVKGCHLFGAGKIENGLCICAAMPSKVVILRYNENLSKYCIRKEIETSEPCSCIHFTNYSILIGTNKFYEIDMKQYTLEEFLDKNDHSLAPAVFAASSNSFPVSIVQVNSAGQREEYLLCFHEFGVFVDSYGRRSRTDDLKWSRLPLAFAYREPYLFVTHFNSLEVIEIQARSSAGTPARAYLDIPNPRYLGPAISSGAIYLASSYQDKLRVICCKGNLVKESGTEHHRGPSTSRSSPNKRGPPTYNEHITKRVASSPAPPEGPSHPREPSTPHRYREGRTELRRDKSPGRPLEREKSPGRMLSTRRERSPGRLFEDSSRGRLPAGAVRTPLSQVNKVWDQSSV
# In short: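 Active-site-dependent competition-binding profiling (KINOMEscan) at 1 μM against a 468-kinase panel; compound supplied from a 10 mM DMSO stock. Read-out is ctrl% = (test signal − positive control signal)/(negative control signal − positive control signal) × 100. DMSO is the negative control (100%) and a control compound the positive control (0%). Lower ctrl% means tighter binding.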
# [26] = biological target: Mitogen-activated protein kinase kinase kinase 2 (Homo sapiens, UniProt Q9Y2U5); assay: Inhibition of MAP3K2 (unknown origin) in presence of ATP by enzymatic assay
# [27] = biological target: Serine/threonine-protein kinase TAO1 (Homo sapiens, UniProt Q7L7X3); assay: Inhibition of TAOK1 (unknown origin) in presence of ATP by enzymatic assay
# Sequence of Serine/threonine-protein kinase TAO1 (Q7L7X3 whole entry): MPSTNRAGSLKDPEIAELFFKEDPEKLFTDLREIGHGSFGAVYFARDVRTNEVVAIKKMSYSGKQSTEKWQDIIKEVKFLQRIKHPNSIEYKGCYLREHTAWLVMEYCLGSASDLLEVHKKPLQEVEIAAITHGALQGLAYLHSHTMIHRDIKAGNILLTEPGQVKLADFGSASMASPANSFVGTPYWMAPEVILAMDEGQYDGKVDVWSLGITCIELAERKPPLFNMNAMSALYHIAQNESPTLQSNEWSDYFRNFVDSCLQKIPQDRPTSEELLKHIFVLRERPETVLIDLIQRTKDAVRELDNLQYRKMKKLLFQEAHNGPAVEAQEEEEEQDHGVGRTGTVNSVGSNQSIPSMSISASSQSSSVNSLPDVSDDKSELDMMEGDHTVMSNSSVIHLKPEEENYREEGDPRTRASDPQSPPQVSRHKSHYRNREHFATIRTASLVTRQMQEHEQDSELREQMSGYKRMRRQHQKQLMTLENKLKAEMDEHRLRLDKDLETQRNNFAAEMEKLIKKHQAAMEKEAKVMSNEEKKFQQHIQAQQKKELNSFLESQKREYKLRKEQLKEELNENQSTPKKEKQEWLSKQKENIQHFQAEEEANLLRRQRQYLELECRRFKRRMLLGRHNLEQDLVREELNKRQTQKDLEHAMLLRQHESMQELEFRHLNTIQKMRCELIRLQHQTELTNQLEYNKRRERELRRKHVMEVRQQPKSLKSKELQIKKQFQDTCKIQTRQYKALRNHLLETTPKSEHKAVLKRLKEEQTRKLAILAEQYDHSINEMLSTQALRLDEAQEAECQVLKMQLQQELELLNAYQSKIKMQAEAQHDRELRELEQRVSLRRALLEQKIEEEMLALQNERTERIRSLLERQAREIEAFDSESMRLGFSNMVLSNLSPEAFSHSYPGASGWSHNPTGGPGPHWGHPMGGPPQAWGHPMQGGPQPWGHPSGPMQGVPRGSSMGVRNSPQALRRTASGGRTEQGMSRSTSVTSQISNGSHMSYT
# [28] = biological target: Serine/threonine-protein kinase SIK2 (Homo sapiens) (UniProt Q9H0K1); assay: Inhibition of SIK2 (unknown origin) assessed as remaining activity at 1 uM by Kinome scan method relative to control
smiles,measurement,setting,value
CN1C(=O)c2sccc2N(C)c2nc(Nc3ccc(S(N)(=O)=O)cc3)ncc21,Cmax,[1],118 ng/mL
same,half-life,[2],1.24 h
same,Kd,[3],40 nM
same,Activity,[4],91%
same,Activity,[5],10%
same,Activity,[6],100%
same,inhibition,[7],Active
same,IC50,[8],19.4 nM
same,Activity,[9],Non-Toxic
same,Activity,[10],39%
same,Activity,[11],55%
same,Activity,[12],~40%
same,Activity,[13],Active
same,Activity,[14],0.05%
same,viability at 3 µM,[15],93.1%
same,Activity,[16],100%
same,Activity,[17],87%
same,Activity,[18],75%
same,Activity,[19],100%
same,Activity,[20],86%
same,Activity,[21],26%
same,Activity,[22],100%
same,Activity,[23],12%
same,Activity,[24],3.4%
same,Activity,[25],96%
same,IC50,[26],79.6 nM
same,IC50,[27],165 nM
same,Activity,[28],100%
